Assays:
[1] = organism: Rattus norvegicus; test: Effect on oxygen consumption rate in Wistar Albino rat liver mitochondria assessed as inhibition in state 3 respiration at 25 uM in presence of succinate relative to control; format: functional; parameters: scale not given: the % may be the effect or the level left
Outline: (§1)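 Isolated rat liver mitochondria respiring on glutamate or succinate as substrate; oxygen consumption recorded. State 3 is the rate after ADP addition and state 4 the rate after ADP is exhausted. The respiratory control coefficient (RCC) and ADP/O ratio were determined in the same runs. Flavone tested across 25–200 μM.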

[2] = organism: Rattus norvegicus; test: Effect on respiratory control coefficient in Wistar Albino rat liver mitochondria at 50 uM in presence of succinate relative to control; format: functional; outline: as §1
[3] = organism: Rattus norvegicus; test: Effect on respiratory control coefficient in Wistar Albino rat liver mitochondria at 25 uM in presence of succinate relative to control; format: functional; outline: as §1
[4] = organism: Rattus norvegicus; test: Effect on oxygen consumption rate in Wistar Albino rat liver mitochondria assessed as inhibition in state 3 respiration at 50 uM in presence of succinate relative to control; format: functional; parameters: scale not given: the % may be the effect or the level left; outline: as §1
[5] = organism: Rattus norvegicus; test: Effect on oxygen consumption rate in Wistar Albino rat liver mitochondria assessed as inhibition in state 3 respiration at 75 uM in presence of succinate relative to control; format: functional; parameters: scale not given: the % may be the effect or the level left; outline: as §1
[6] = organism: Rattus norvegicus; test: Effect on oxygen consumption rate in Wistar Albino rat liver mitochondria assessed as inhibition in state 3 respiration at 100 uM in presence of succinate relative to control; format: functional; parameters: scale not given: the % may be the effect or the level left; outline: as §1
[7] = organism: Rattus norvegicus; test: Effect on oxygen consumption rate in Wistar Albino rat liver mitochondria assessed as inhibition in state 3 respiration at 200 uM in presence of succinate relative to control; format: functional; parameters: scale not given: the % may be the effect or the level left; outline: as §1
[8] = organism: Rattus norvegicus; test: Effect on ADP/O ratio in Wistar Albino rat liver mitochondria at 25 uM in presence of succinate relative to control; format: functional; outline: as §1
[9] = organism: Rattus norvegicus; test: Effect on ADP/O ratio in Wistar Albino rat liver mitochondria at 50 uM in presence of succinate relative to control; format: functional; outline: as §1
[10] = organism: Rattus norvegicus; test: Effect on ADP/O ratio in Wistar Albino rat liver mitochondria at 75 uM in presence of succinate relative to control; format: functional; outline: as §1
[11] = organism: Rattus norvegicus; test: Effect on ADP/O ratio in Wistar Albino rat liver mitochondria at 100 uM in presence of succinate relative to control; format: functional; outline: as §1
[12] = organism: Rattus norvegicus; test: Effect on oxygen consumption rate in Wistar Albino rat liver mitochondria assessed as inhibition in state 3 respiration at 25 uM in presence of sodium glutamate relative to control; format: functional; parameters: scale not given: the % may be the effect or the level left; outline: as §1
[13] = organism: Rattus norvegicus; test: Effect on oxygen consumption rate in Wistar Albino rat liver mitochondria assessed as inhibition in state 3 respiration at 50 uM in presence of sodium glutamate relative to control; format: functional; parameters: scale not given: the % may be the effect or the level left; outline: as §1
[14] = organism: Rattus norvegicus; test: Effect on oxygen consumption rate in Wistar Albino rat liver mitochondria assessed as inhibition in state 3 respiration at 75 uM in presence of sodium glutamate relative to control; format: functional; parameters: scale not given: the % may be the effect or the level left; outline: as §1
[15] = organism: Rattus norvegicus; test: Effect on oxygen consumption rate in Wistar Albino rat liver mitochondria assessed as inhibition in state 3 respiration at 100 uM in presence of sodium glutamate relative to control; format: functional; parameters: scale not given: the % may be the effect or the level left; outline: as §1
[16] = organism: Rattus norvegicus; test: Effect on oxygen consumption rate in Wistar Albino rat liver mitochondria assessed as inhibition in state 3 respiration at 200 uM in presence of sodium glutamate relative to control; format: functional; parameters: scale not given: the % may be the effect or the level left; outline: as §1
[17] = organism: Rattus norvegicus; test: Effect on oxygen consumption rate in Wistar Albino rat liver mitochondria assessed as inhibition in state 4 respiration at 25 uM in presence of sodium glutamate relative to control; format: functional; parameters: scale not given: the % may be the effect or the level left; outline: as §1
[18] = organism: Rattus norvegicus; test: Effect on oxygen consumption rate in Wistar Albino rat liver mitochondria assessed as inhibition in state 4 respiration at 50 uM in presence of sodium glutamate relative to control; format: functional; parameters: scale not given: the % may be the effect or the level left; outline: as §1
[19] = organism: Rattus norvegicus; test: Effect on oxygen consumption rate in Wistar Albino rat liver mitochondria assessed as inhibition in state 4 respiration at 75 uM in presence of sodium glutamate relative to control; format: functional; parameters: scale not given: the % may be the effect or the level left; outline: as §1
[20] = organism: Rattus norvegicus; test: Inhibition of NADH dehydrogenase in Wistar Albino rat liver mitochondria at 25 uM relative to control; parameters: scale not given: the % may be the effect or the level left
[21] = organism: Rattus norvegicus; test: Inhibition of NADH dehydrogenase in Wistar Albino rat liver mitochondria at 75 uM relative to control; parameters: scale not given: the % may be the effect or the level left
[22] = organism: Rattus norvegicus; test: Inhibition of NADH dehydrogenase in Wistar Albino rat liver mitochondria at 100 uM relative to control; parameters: scale not given: the % may be the effect or the level left
[23] = organism: Rattus norvegicus; test: Inhibition of NADH dehydrogenase in Wistar Albino rat liver mitochondria at 200 uM relative to control; parameters: scale not given: the % may be the effect or the level left
[24] = organism: Rattus norvegicus; test: Inhibition of NADH-cytochrome c reductase in Wistar Albino rat liver mitochondria at 25 uM relative to control; parameters: scale not given: the % may be the effect or the level left
[25] = organism: Rattus norvegicus; test: Inhibition of NADH-cytochrome c reductase in Wistar Albino rat liver mitochondria at 50 uM relative to control; parameters: scale not given: the % may be the effect or the level left
[26] = organism: Rattus norvegicus; test: Effect on oxygen consumption rate in Wistar Albino rat liver mitochondria assessed as inhibition in state 4 respiration at 25 uM in presence of succinate relative to control; format: functional; parameters: scale not given: the % may be the effect or the level left; outline: as §1
[27] = organism: Rattus norvegicus; test: Effect on oxygen consumption rate in Wistar Albino rat liver mitochondria assessed as inhibition in state 4 respiration at 50 uM in presence of succinate relative to control; format: functional; parameters: scale not given: the % may be the effect or the level left; outline: as §1
[28] = organism: Rattus norvegicus; test: Effect on oxygen consumption rate in Wistar Albino rat liver mitochondria assessed as inhibition in state 4 respiration at 75 uM in presence of succinate relative to control; format: functional; parameters: scale not given: the % may be the effect or the level left; outline: as §1
[29] = organism: Rattus norvegicus; test: Effect on oxygen consumption rate in Wistar Albino rat liver mitochondria assessed as inhibition in state 4 respiration at 100 uM in presence of succinate relative to control; format: functional; parameters: scale not given: the % may be the effect or the level left; outline: as §1
[30] = organism: Rattus norvegicus; test: Effect on respiratory control coefficient in Wistar Albino rat liver mitochondria at 75 uM in presence of succinate relative to control; format: functional; outline: as §1
[31] = organism: Rattus norvegicus; test: Effect on respiratory control coefficient in Wistar Albino rat liver mitochondria at 100 uM in presence of succinate relative to control; format: functional; outline: as §1
[32] = organism: Rattus norvegicus; test: Effect on oxygen consumption rate in Wistar Albino rat liver mitochondria assessed as inhibition in state 4 respiration at 100 uM in presence of sodium glutamate relative to control; format: functional; parameters: scale not given: the % may be the effect or the level left; outline: as §1
[33] = organism: Rattus norvegicus; test: Effect on respiratory control coefficient in Wistar Albino rat liver mitochondria at 25 uM in presence of sodium glutamate relative to control; format: functional; outline: as §1
[34] = organism: Rattus norvegicus; test: Effect on respiratory control coefficient in Wistar Albino rat liver mitochondria at 50 uM in presence of sodium glutamate relative to control; format: functional; outline: as §1
[35] = organism: Rattus norvegicus; test: Effect on respiratory control coefficient in Wistar Albino rat liver mitochondria at 75 uM in presence of sodium glutamate relative to control; format: functional; outline: as §1
[36] = organism: Rattus norvegicus; test: Effect on respiratory control coefficient in Wistar Albino rat liver mitochondria at 100 uM in presence of sodium glutamate relative to control; format: functional; outline: as §1
[37] = organism: Rattus norvegicus; test: Effect on ADP/O ratio in Wistar Albino rat liver mitochondria at 25 uM in presence of sodium glutamate relative to control; format: functional; outline: as §1
[38] = organism: Rattus norvegicus; test: Effect on ADP/O ratio in Wistar Albino rat liver mitochondria at 50 uM in presence of sodium glutamate relative to control; format: functional; outline: as §1
[39] = organism: Rattus norvegicus; test: Effect on ADP/O ratio in Wistar Albino rat liver mitochondria at 75 uM in presence of sodium glutamate relative to control; format: functional; outline: as §1
[40] = organism: Rattus norvegicus; test: Effect on ADP/O ratio in Wistar Albino rat liver mitochondria at 100 uM in presence of sodium glutamate relative to control; outline: as §1
[41] = organism: Rattus norvegicus; test: Inhibition of NADH-cytochrome c reductase in Wistar Albino rat liver mitochondria at 75 uM relative to control; parameters: scale not given: the % may be the effect or the level left

Activity [20]: 42%
Activity [21]: 51%
Activity [22]: 50%
Activity [23]: 39%
Activity [24]: 54%
Activity [25]: 45%
Activity [40]: 88.6%
Activity [41]: 46%
SMILES: COc1c(O)cc2oc(-c3ccc(O)c(O)c3)cc(=O)c2c1O
Activity [1]: 83%
Activity [2]: 55.1%
Activity [3]: 76.4%
Activity [4]: 55.2%
Activity [5]: 51.2%
Activity [6]: 45.4%
Activity [7]: 34.7%
Activity [8]: 85.8%
Activity [9]: 85.4%
Activity [10]: 81.6%
Activity [11]: 74.7%
Activity [12]: 84.9%
Activity [13]: 66%
Activity [14]: 54.9%
Activity [15]: 31.8%
Activity [16]: 19.8%
Activity [17]: 109%
Activity [18]: 102%
Activity [19]: 109%
Activity [26]: 106%
Activity [27]: 109%
Activity [28]: 121%
Activity [29]: 132%
Activity [30]: 52.9%
Activity [31]: 36.8%
Activity [32]: 99.4%
Activity [33]: 73%
Activity [34]: 66.5%
Activity [35]: 40.9%
Activity [36]: 24.9%
Activity [37]: 92.8%
Activity [38]: 85%
Activity [39]: 90.6%

From ChEMBL document CHEMBL1143202
